Results: ChEMBL document CHEMBL6074622, “8-l-Cystinyl Bis(1,8-diazaspiro[4.5]decane) as an Orally Bioavailable l-Cystine Crystallization Inhibitor for Cystinuria” (ACS Med Chem Lett, 2024)

How the values were obtained:
[1] = Half life in Slc3a1-knockout mouse at 150 micromol/kg, po or 30 micromol/kg, iv measured upto 24 hrs by LC-MS/MS analysis; type: ADME, organism-based; details: in vivo, dose 150 µmol/kg
Outline: (§1)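 Male Slc3a1-knockout mice (4 per route) dosed once by oral gavage in normal saline (150 μmol/kg) or by tail vein injection (30 μmol/kg). Saphenous-vein blood drawn into heparinized capillaries before dosing and at 5, 15, 30 min and 1, 4, 8, 24 h. Plasma stored at −80 °C. Parent and mixed-disulfide metabolite M1 quantitated by LC-MS/MS against synthetic M1. Oral bioavailability derived from oral versus iv exposure.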

[2] = Toxicity in SLC3A1-knockout male mouse assessed as animal death at 150 micromol/kg, po administered daily for 4 weeks; type: organism-based; details: in vivo, 672 h, dose 150 µmol/kg
[3] = Half life in Slc3a1-knockout mouse by measuring (2R)-2-amino-3-[[(2R)-2-amino-3-(1,8-diazaspiro[4.5]decan-8-yl)-3-oxo-propyl]disulfanyl]propanoic acid metabolite at 150 micromol/kg, po or 30 micromol/kg, iv measured upto 24 hrs by LC-MS/MS analysis; type: ADME, organism-based; details: in vivo, dose 150 µmol/kg; outline: as §1
[4] = test system: Cystine; assay: Inhibition of L-cystine crystallization in aqueous solution assessed as ratio of step velocity in presence of compound to step velocity measured initially in absence of compound at 45 uM by atomic force microscopic analysis
Outline: (§2)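 AFM on the {0001} face of L-cystine crystals. Crystals were regrown for 20 min under flowing supersaturated 2 mM L-cystine (20 mL/h). {1010} step velocity was measured without inhibitor (V0), then with inhibitor at 15, 30 or 45 μM (V). Images were taken about 25 min after inhibitor injection. Result reported as a V/V0 range.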

[5] = test system: Cystine; assay: In-vivo inhibition of L-cystine crystallization in SLC3A1-knockout male mouse assessed as reduction in stone formation in bladder at 150 micromol/kg, po administered daily for 8 weeks; type: functional, organism-based; design: scale not given: the % may be the effect or the level left; details: dose 150.0 µmol/kg
[6] = Toxicity in SLC3A1-knockout male mouse assessed as body weight at 150 micromol/kg, po administered daily for 8 weeks (reference value: 20.3 +/- 2.1 g); type: organism-based; details: in vivo, 1344 h, dose 150 µmol/kg
[7] = test system: Cystine; assay: Inhibition of L-cystine crystallization in aqueous solution assessed as ratio of step velocity in presence of compound to step velocity measured initially in absence of compound at 15 uM by atomic force microscopic analysis; outline: as §2
[8] = Observed apparent oral clearance in Slc3a1-knockout mouse at 150 micromol/kg or 30 micromol/kg measured upto 24 hrs by LC-MS/MS analysis; type: ADME; details: in vivo, dose 150 µmol/kg; outline: as §1
[9] = Cmax in Slc3a1-knockout mouse at 150 micromol/kg, po or 30 micromol/kg, iv measured upto 24 hrs by LC-MS/MS analysis; type: ADME, organism-based; details: in vivo, dose 150 µmol/kg; outline: as §1
[10] = Oral bioavailability in Slc3a1-knockout mouse at 150 micromol/kg or 30 micromol/kg measured upto 24 hrs by LC-MS/MS analysis; type: ADME, organism-based; details: in vivo, at 150 µmol/kg; outline: as §1
[11] = Oral bioavailability in Slc3a1-knockout mouse by measuring total parent compound and (2R)-2-amino-3-[[(2R)-2-amino-3-(1,8-diazaspiro[4.5]decan-8-yl)-3-oxo-propyl]disulfanyl]propanoic acid metabolite at 150 micromol/kg or 30 micromol/kg measured upto 24 hrs by LC-MS/MS analysis; type: ADME, organism-based; details: in vivo, at 150 µmol/kg; outline: as §1
[12] = Drug metabolism in Slc3a1-knockout mouse assessed as (2R)-2-amino-3-[[(2R)-2-amino-3-(1,8-diazaspiro[4.5]decan-8-yl)-3-oxo-propyl]disulfanyl]propanoic acid metabolite formation; type: ADME
[13] = Oral bioavailability in Slc3a1-knockout mouse by measuring (2R)-2-amino-3-[[(2R)-2-amino-3-(1,8-diazaspiro[4.5]decan-8-yl)-3-oxo-propyl]disulfanyl]propanoic acid metabolite at 150 micromol/kg or 30 micromol/kg measured upto 24 hrs by LC-MS/MS analysis; type: ADME, organism-based; details: in vivo, at 150 µmol/kg; outline: as §1
[14] = (§3) Cmax in Slc3a1-knockout mouse by measuring (2R)-2-amino-3-[[(2R)-2-amino-3-(1,8-diazaspiro[4.5]decan-8-yl)-3-oxo-propyl]disulfanyl]propanoic acid metabolite at 150 micromol/kg, po or 30 micromol/kg, iv measured upto 24 hrs by LC-MS/MS analysis; type: ADME, organism-based; details: in vivo, dose 150 µmol/kg; outline: as §1
[15] = AUC (0 to t) in Slc3a1-knockout mouse at 150 micromol/kg, po or 30 micromol/kg, iv measured upto 24 hrs by LC-MS/MS analysis; type: ADME, organism-based; details: in vivo, dose 150 µmol/kg; outline: as §1
[16] = Toxicity in SLC3A1-knockout male mouse assessed as increase in body weight at 150 micromol/kg, po administered daily for 8 weeks; type: organism-based; details: in vivo, 1344 h, at 150 µmol/kg
[17] = as §3, with “Observed apparent volume of distribution during terminal phase” for “Cmax”; type: ADME, organism-based; details: in vivo, dose 150 µmol/kg; outline: as §1
[18] = AUC (0 to t) in Slc3a1-knockout mouse by measuring total parent compound and (2R)-2-amino-3-[[(2R)-2-amino-3-(1,8-diazaspiro[4.5]decan-8-yl)-3-oxo-propyl]disulfanyl]propanoic acid metabolite at 150 micromol/kg, po or 30 micromol/kg, iv measured upto 24 hrs by LC-MS/MS analysis; type: ADME, organism-based; details: in vivo, dose 150 µmol/kg; outline: as §1
[19] = Drug level in SLC3A1-knockout mouse urine assessed as (2R)-2-amino-3-[[(2R)-2-amino-3-(1,8-diazaspiro[4.5]decan-8-yl)-3-oxo-propyl]disulfanyl]propanoic acid metabolite concentration in urine at 150 micromol/kg, po measured after 24 hrs; type: ADME, organism-based; details: in vivo, dose 150 µmol/kg, read-out: Ct
Outline: (§4)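 Urine was collected 24 and 48 h after dosing. Parent and mixed-disulfide metabolite were measured, with the metabolite quantitated against chemically synthesized standard.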

[20] = Observed apparent volume of distribution during terminal phase in Slc3a1-knockout mouse at 150 micromol/kg, po or 30 micromol/kg, iv measured upto 24 hrs by LC-MS/MS analysis; type: ADME, organism-based; details: in vivo, dose 150 µmol/kg; outline: as §1
[21] = Drug level in SLC3A1-knockout mouse urine assessed as (2R)-2-amino-3-[[(2R)-2-amino-3-(1,8-diazaspiro[4.5]decan-8-yl)-3-oxo-propyl]disulfanyl]propanoic acid metabolite concentration in urine at 30 micromol/kg, iv measured after 24 hrs; type: ADME, organism-based; details: in vivo, dose 30 µmol/kg, read-out: Ct; outline: as §4
[22] = test system: Cystine; assay: Inhibition of L-cystine crystallization in aqueous solution assessed as ratio of step velocity in presence of compound to step velocity measured initially in absence of compound at 30 uM by atomic force microscopic analysis; outline: as §2
[23] = test system: Cystine; assay: Inhibition of L-cystine crystallization in millipore water at room temperature incubated for 72 hrs
Outline: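 Supersaturated L-cystine (2.9 mM) in Millipore water was incubated with varying inhibitor concentrations for 72 h at room temperature and then centrifuged. L-cystine remaining in the supernatant was measured. EC50 was taken from dose–response curves as the concentration giving 50% inhibition of crystallization.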

[24] = AUC (0 to t) in Slc3a1-knockout mouse by measuring (2R)-2-amino-3-[[(2R)-2-amino-3-(1,8-diazaspiro[4.5]decan-8-yl)-3-oxo-propyl]disulfanyl]propanoic acid metabolite at 150 micromol/kg, po or 30 micromol/kg, iv measured upto 24 hrs by LC-MS/MS analysis; type: ADME, organism-based; details: in vivo, dose 150 µmol/kg; outline: as §1
[25] = Observed apparent oral clearance in Slc3a1-knockout mouse by measuring (2R)-2-amino-3-[[(2R)-2-amino-3-(1,8-diazaspiro[4.5]decan-8-yl)-3-oxo-propyl]disulfanyl]propanoic acid metabolite at 150 micromol/kg or 30 micromol/kg measured upto 24 hrs by LC-MS/MS analysis; type: ADME; details: in vivo, dose 150 µmol/kg; outline: as §1
[26] = Toxicity in SLC3A1-knockout male mouse assessed as animal death at 150 micromol/kg, po administered daily for 8 weeks; type: organism-based; details: in vivo, 1344 h, dose 150 µmol/kg
Outline: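 Slc3a1-knockout male mice, 6 weeks old, bred by Slc3a1 × Slc3a1 mating; one pup per mating treated, one or more littermates as controls. Compound dissolved in water (18.9 mg/mL) and given by daily gavage of 100 μL (150 μmol/kg) for 8 weeks; controls received 100 μL water. Mice were sacrificed at study end, and kidneys and bladders were weighed.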

Ratio [4] | Ratio [7] | Ratio [22] | EC50 [23] [nM] | SMILES | F [10] [%] | F [11] [%] | Drug metabolism [12] | F [13] [%] | also measured
0.21 | 0.4 | 0.27 | 3530 | COC(=O)[C@@H](N)CSSC[C@H](N)C(=O)OC | – | – | – | – | –
0.3 | 0.52 | 0.32 | 59.8 | CN1CCN(C(=O)[C@@H](N)CSSC[C@H](N)C(=O)N2CCN(C)CC2)CC1 | 2.3 | 18 | metabolite_detected | 25 | –

SMILES | Ratio [4] | Ratio [7] | Ratio [22] | EC50 [23] [nM] | F [10] [%] | F [11] [%] | Drug metabolism [12] | F [13] [%] | also measured
N[C@@H](CSSC[C@H](N)C(=O)N1CCC2(CCCN2)CC1)C(=O)N1CCC2(CCCN2)CC1 | 0.01 | 0.01 | 0.04 | 29.5 | 16 | 22 | metabolite_detected | 27 | t1/2 [1]: 0.6 h; Activity [2]: Non-toxic; t1/2 [3]: 2.4 h; Activity [5]: 8%; Activity [6]: 20.3 g; CL/F_obs [8]: 0.008 micromol/kg/nmol/L/hr; Cmax [9]: 11.4 µM; Cmax [14]: 16.9 µM; AUCt [15]: 18.542 µM·h; Activity [16]: 14.6%; Vz/F obs [17]: 0.0108 micromol/kg/nmol/L; AUCt [18]: 59.505 µM·h; concentration [19]: 2.1 µM; Vz/F_obs [20]: 0.007 micromol/kg/nmol/L; concentration [21]: 1 µM; AUCt [24]: 40.963 µM·h; CL/F_obs [25]: 0.003 micromol/kg/nmol/L/hr; Activity [26]: Non-toxic
